In ChEMBL document CHEMBL1275496, “In vivo pharmacodynamic target investigation for micafungin against Candida albicans and C. glabrata in a neutropenic murine candidiasis model” (Antimicrob Agents Chemother, 2008):
In brackets after ≈: the same amount, converted by molar mass. *1 amine or outer side, *2 acyl side, *3 side chain or, on linkers, in order; H or OH if unused. Where a SMILES comes first, the peptide text is derived from it. Bridges are numbered along the chain shown (N, C = ends). [ ]: non-standard residue; d: D form. The star is where a group is joined. hTyr(3S-OH,4S-OH,3'-OSO3H) = N[C@H](C(=O)O)[C@H](O)[C@@H](O)c1ccc(O)c(OS(=O)(=O)O)c1; Orn(4R-OH,5R-OH) = O=C([C@H](C[C@@H](O)[C@@H](O)N[*:3])N[*:1])[*:2]; Pro(3S-OH,4S-Me) = C[C@H]1CN[C@H](C(=O)O)[C@H]1O; X1 = CCCCCOc1ccc(-c2cc(-c3ccc(C(=O)*)cc3)no2)cc1; Gln(3R-OH) = NC(=O)C[C@@H](O)[C@H](N)C(=O)O; Hyp = O=C(O)[C@@H]1C[C@@H](O)CN1

Columns and labels:
[1] = Half life in Candida infected ICR/Swiss neutropenic mouse at 20 mg/kg, ip; format: ADME, organism-based; parameters: dose 20 mg/kg, route intraperitoneal; conditions: in vivo
Summary of the method: (§1)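 Single intraperitoneal micafungin doses (80, 20, 5 mg/kg in 0.2 ml, 0.15 M NaCl) given to infected neutropenic mice. Serum was taken from 3 mice per time point at 1, 2, 4, 6, 8, 12, 24 and 48 h. Drug was measured by microbiologic assay with C. albicans K1 (LLOQ 0.12 μg/ml). Noncompartmental analysis; half-life by nonlinear least squares; AUC by trapezoidal rule.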

Nakaseomyces glabratus [2] = experiment: Antifungal activity against Candida glabrata; format: functional
Summary of the method: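 Broth microdilution MIC per CLSI M27-A2. Two endpoints were read against the drug-free control well: partial inhibition (M1, CLSI recommended) and complete inhibition (M2). Tests were run in duplicate on four separate occasions, and the value is the mean.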

[3] = Ratio of AUC in ICR/Swiss neutropenic mouse at static dose of 1.34 mg/kg, ip after 24 hrs to MIC for Candida glabrata isolate 513; format: functional; conditions: route intraperitoneal
Candida albicans = experiment: Antifungal activity against Candida albicans isolate 580 infected in ICR/Swiss neutropenic mouse assessed as dose required for 1-log kill after 24 hrs; format: functional
Summary of the method: (§2)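 Neutropenic mice (cyclophosphamide sc 150 mg/kg day −4, 100 mg/kg day −1 and +2) infected iv by tail vein 2 h before therapy. Micafungin given ip every 24 h for 4 days at six fourfold-spaced dose levels, 0.078–80 mg/kg/24 h, 3 mice per group. Kidney CFU read at 96 h. Hill-model fit; dose giving 1 log10 below start-of-therapy burden.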

[4] = Ratio of fAUC in ICR/Swiss neutropenic mouse at 1-Log kill dose of 6.70 mg/kg, ip after 24 hrs to MIC for Candida glabrata isolate 570; format: functional; conditions: dose 6.7 mg/kg; route intraperitoneal
[5] = AUC (0 to infinity) in Candida infected ICR/Swiss neutropenic mouse at 20 mg/kg, ip; format: ADME, organism-based; parameters: time infinity, dose 20 mg/kg, route intraperitoneal; conditions: plasma; summary of the method: as §1
Nakaseomyces glabratus [6] = experiment: Antifungal activity against Candida glabrata isolate 570 infected in ICR/Swiss neutropenic mouse assessed as dose required for 1-log kill after 24 hrs; format: functional; summary of the method: as §2

Question: For CCCCCOc1ccc(-c2cc(-c3ccc(C(=O)N[C@H]4C[C@@H](O)[C@@H](O)NC(=O)[C@@H]5[C@@H](O)[C@@H](C)CN5C(=O)[C@H]([C@H](O)CC(N)=O)NC(=O)[C@H]([C@H](O)[C@@H](O)c5ccc(O)c(OS(=O)(=O)O)c5)NC(=O)[C@@H]5C[C@@H](O)CN5C(=O)[C@H]([C@@H](C)O)NC4=O)cc3)no2)cc1 [MICAFUNGIN] (X1-[Orn(4R-OH,5R-OH)]T[Hyp][hTyr(3S-OH,4S-OH,3'-OSO3H)][Gln(3R-OH)][Pro(3S-OH,4S-Me)]; lactam 1-C), which half-life [1] is on record?
Answer: 13 h

Question: And the MIC50 (Nakaseomyces glabratus [2])?
Answer: 0.015 µg/mL (≈ 0.0118 µM)

Question: And the MIC90 (Nakaseomyces glabratus [2])?
Answer: 0.015 µg/mL (≈ 0.0118 µM)

Question: What about the RatioAUC/MIC [3] of the same compound?
Answer: 2467

Question: And the Activity (Candida albicans)?
Answer: 2.36 mg/kg

Question: What about the fAUC/MIC [4] of the same compound?
Answer: 30.2

Question: What about the AUC(0-inf) [5] of the same compound?
Answer: 520 µg·h/mL

Question: And the Activity (Nakaseomyces glabratus [6])?
Answer: 6.7 mg/kg
